# Most compounds without a hit are left out; they make up all but 3.5% or so of the library.
# MrgX1 PAM: allosterically activates human MrgX1 receptor signaling; Q96LB2; MrgX1-HEK293, Fluo-4 calcium flux, FDSS; stronger effect = higher value; B-score at 10 µM; actives 0.63% (n = 310,000); AID 588675;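 active = plate-corrected calcium response at least 3 library SD above typical, normal starting fluorescence, not activating the receptor alone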;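 note: compound read alongside a low EC10 to EC30 dose of BAM8-22 agonist; peak minus trough fluorescence over baseline measured at the second addition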
# Target sequence (Q96LB2 whole entry, looked up): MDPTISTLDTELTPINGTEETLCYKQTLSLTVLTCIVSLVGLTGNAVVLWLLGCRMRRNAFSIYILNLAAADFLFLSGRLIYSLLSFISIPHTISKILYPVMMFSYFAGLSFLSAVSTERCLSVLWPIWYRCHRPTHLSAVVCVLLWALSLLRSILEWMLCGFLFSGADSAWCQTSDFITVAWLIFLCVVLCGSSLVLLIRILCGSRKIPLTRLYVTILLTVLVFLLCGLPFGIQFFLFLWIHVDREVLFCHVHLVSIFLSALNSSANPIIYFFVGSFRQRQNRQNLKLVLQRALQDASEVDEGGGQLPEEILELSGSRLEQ
# RGS4 pot: potentiators or activators of RGS4; HEK293 M3R/inducible RGS4, carbachol calcium flux Fluo4; stronger effect = lower value; actives 0.92% (n = 310,000); AID 463111; B-score at 10 µM;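 active = B-score of the integrated calcium signal more than 4 SD below the library mean, with starting fluorescence not abnormally high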;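 note: negative B-score means reduced calcium response which marks RGS4 activation or potentiation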
#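 test system = M3R-expressing HEK293 line, RGS4 induced by doxycycline | probe or stimulus = carbachol at ECmax as muscarinic agonist stimulus | timing = dye loading 30 min 37 °C, buffer rest 30 min RT | signal = calcium dye Fluo4 fluorescence | evaluation = B score from integrated fluorescence ratio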
# MrgX1 agonist: activates human MrgX1 receptor signaling | B-score at 10 µM | actives 0.44% (n = 310,000) | MrgX1-HEK293 cells, Fluo-4 calcium fluorescence, agonist mode; stronger effect = higher value | AID 588627 | Q96LB2;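 active = calcium response B-score plate-corrected fluorescence ratio at least 3 library SD, with starting fluorescence B-score inside 5 SD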
#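 Material – MrgX1-expressing HEK293 cells · Input – 15,000 cells seeded per well · Dosing – compound as first of three additions · Times – overnight seeding, then 1 h dark dye loading · Measured by – kinetic Fluo-4 NW fluorescence of intracellular calcium · Read-out – B-scored fluorescence response ratio · Benchmarks – positive and negative control wells on each plate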
# RGS4 block: human RGS4 inhibition; HEK293 M3R/RGS4 inducible, Fluo-4 calcium flux; stronger effect = higher value; triggered by carbachol at its EC20; actives 0.45% (n = 310,000); AID 463165; P49798; B-score at 10 µM;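 active = B-score, a plate-corrected calcium signal, over three deviations above library mean, with baseline fluorescence within five deviations of library mean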;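 note: RGS4 expression induced by doxycycline in cells with stable M3 receptor; B-score is computed from the integrated fluorescence ratio over baseline after carbachol; higher B-score means a larger calcium signal and so more RGS4 inhibition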
# MrgX1 antagonist: blocks BAM8-22 activation of human MrgX1 receptor; MRGX1-HEK293 calcium flux, Fluo-4, BAM8-22 antagonism; stronger effect = lower value; actives 1.3% (n = 310,000); Q96LB2; B-score at 10 µM;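 active = calcium-response B-score plate-corrected more than 3 library SD below zero, starting fluorescence within 5 deviations, no agonist response on first addition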;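 note: peak minus trough fluorescence over baseline after final BAM8-22 challenge near maximal dose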
# RGS4 inh valid: RGS4 inhibitor validation; shares compounds with RGS4 block; HEK293 M3R/RGS4, carbachol calcium Fluo-4 fluorescence; carbachol added at its EC20; 0 = buffer wells, 100 = carbachol control; calcium response, % at 10 µM; actives 65% (n = 1,700); AID 492999;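 active = duplicate-averaged calcium response above the buffer-only control mean plus 5 SD of those controls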;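 note: integrated fluorescence ratio F max minus min over baseline F0; higher response in RGS4-induced cells means RGS4 inhibition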
# RGS4 uninduced: non-induced cell nonspecific activity of RGS4 inhibitors. shares compounds with RGS4 block. HEK293 M3R non-induced, carbachol calcium Fluo-4; submaximal (EC20) carbachol stimulus; buffer wells 0%, carbachol control wells 100%. activity (percent), % at 10 µM. actives 20% (n = 1,900). AID 493000; call rule not given here;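 note: RGS4 induction absent so cells express M3R without RGS4; higher means more calcium signal and flags a non-specific hit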
# M3R basal Ca ctr: second counter-screen for RGS4 inhibitors: non-induced cells without carbachol; shares compounds with RGS4 block; HEK293 M3R/RGS4 non-induced, Fluo-4 calcium, no carbachol; normalised: buffer wells 0%, carbachol wells 100%; calcium response (agonist-mode artifact), % at 10 µM; actives 22% (n = 1,900); AID 493001;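 active = duplicate-averaged calcium rise in uninduced cells above buffer wells' mean plus 5 SD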
# * = called active by the depositor; i = inactive; · = not tested or not shown.
SMILES,MrgX1 PAM,RGS4 pot,MrgX1 agonist,RGS4 block,MrgX1 antagonist,RGS4 inh valid,RGS4 uninduced,M3R basal Ca ctr
O=c1ccc(-c2ccccc2)nn1Cc1ccc(F)cc1Cl,i,i,i,i,i,·,·,·
O=C1c2[nH]nc(-c3ccccc3O)c2C(c2cccc(Cl)c2)N1Cc1ccco1 (centres undefined),i,i,i,8.1*,i,25%*,i,i
Nc1nc(Nc2ccc(Cl)cc2)nc2ccccc12,i,i,i,22*,i,i,i,i
O=C(O)c1ccc2c(c1)C(=O)N(c1cccc(C(=O)/C=C/c3ccccc3)c1)C2=O,i,i,i,15*,i,68%*,i,i
Cc1ccc(OCCC(=O)OCC(=O)Nc2ccc3c(c2)OCO3)cc1,i,i,i,i,i,·,·,·
COc1ccc(N2CCN(C3CCCN(S(=O)(=O)c4ccc(C)cc4C)C3)CC2)cc1 (centres undefined),i,i,i,i,i,·,·,·
COc1ccc(NC(=S)N2CCN(c3ncccn3)CC2)c(OC)c1,i,i,i,i,i,·,·,·
COc1cccc(N2[C@@H](CC(C)=O)c3ccc(/C=C/C(C)=O)cc3S2(=O)=O)c1,i,i,i,8.2*,i,32%*,54%*,i
CC1=NN(c2ccc(Cl)cc2)C(=O)/C1=C\c1cccn1-c1ccc(S(N)(=O)=O)cc1,i,i,i,4.9*,i,43%*,42%*,i
CC(=O)C1C(c2ccc(C)cc2)c2c(noc2C)CC1(C)O (centres undefined),i,i,i,i,i,·,·,·
CC(=O)/C=C/c1ccc2ccccc2n1,i,i,i,25*,i,50%*,i,i
Nc1nnc(CC(=O)N/N=C/c2ccccc2OCc2ccc(F)cc2)s1,i,i,i,i,i,·,·,·
Cc1cnc(C(=O)NNC(=O)c2ccc(Br)cc2)cn1,i,i,i,i,i,·,·,·
O=C(CSC1=NS(=O)(=O)c2cc(F)ccc2N1)Nc1cccc(F)c1,i,i,i,i,i,·,·,·
CC(CC(=O)Nc1nnc(C(C)(C)C)s1)c1ccccc1 (centres undefined),i,i,i,i,i,·,·,·
CC(Nc1nc(-c2cccc(Br)c2)cs1)c1nc2cc(Cl)c(N3CCCCC3)cc2n1CCOCCO (centres undefined),i,i,i,8.2*,i,10%*,i,i
O=c1[nH]c(/C=C/c2ccccc2)c([N+](=O)[O-])c(=O)[nH]1,i,i,i,5.7*,i,22%*,i,i
COc1ccc(NC(=O)/C(C#N)=C\c2ccc(Br)o2)cc1,i,i,i,i,i,·,·,·
CC1=C(C(=O)c2ccccc2)C(c2cn(-c3ccccc3)nc2-c2ccc(Cl)cc2)NC(=S)N1 (centres undefined),i,i,i,4.9*,i,10%*,i,9.0%*
Cc1nc2cc(C)c(C)cc2s1,i,i,i,i,i,·,·,·
O=C1c2[nH]nc(-c3ccccc3O)c2C(c2ccc(F)cc2)N1Cc1ccco1 (centres undefined),i,i,i,9*,i,20%*,i,i
O=C(CC1CCC1)Nc1cccc2c([N+](=O)[O-])cccc12,i,i,i,i,i,·,·,·
CCOC(=O)c1nn(-c2cccc(C)c2)c2nnc(Cc3ccc(C)cc3)c(=O)n12,i,i,i,i,i,·,·,·
CN1CCN(c2ccc(S(=O)(=O)N3CCCCC3)cc2NC(=O)COc2cccc(Cl)c2)CC1,i,i,i,i,i,·,·,·
O=C(Nc1cccc(N2C(=O)C=CC2=O)c1)c1cccs1,i,i,35*,21*,i,33%*,i,48%*

# Screening results deposited in PubChem BioAssay by Johns Hopkins Ion Channel Center.
